# This is a sample that favours compounds with a hit; in the whole collection about 3% have one here.
# MEKK3 PB1 HTS = raises or lowers MEK5 binding to the human MEKK3 PB1 domain; bead-based flow cytometry, Alexa488-MEK5 binding to MEKK3; actives lie on both sides; 0 = blocked by unlabeled MEK5, 100 = vehicle; Q99759; binding response (% of control), % at 10 µM; actives 1.4% (n = 290,000); AID 1529;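 active means binding response more than 3 SD above or below the average of its plate-row segment, actives on both sides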;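 further: Alexa488 bead fluorescence after subtracting the streptavidin-only scavenger bead signal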
# MEKK2mut PB1 HTS = signal of MEK5 binding to mutant human MEKK2 PB1 domain; bead flow cytometry, Alexa488-MEK5 binding to MEKK2 mutant; percent response, % at 10 µM; actives 0.35% (n = 290,000); in the data active means percent response above about 24%, passing the limit was not always enough
# MEKK2wt PB1 HTS = raises or lowers MEK5 binding to wildtype human MEKK2 PB1 domain; actives 1.1% (n = 290,000); binding response (% of control), % at 10 µM; Q9Y2U5; bead flow cytometry, Alexa488-MEK5 binding to MEKK2 WT; actives lie on both sides; AID 1531; in the data active means binding response below about 67% or above about 130%
# Apaf1 inhib = human Apaf-1 inhibition. O14727. reconstituted apoptosome caspase-3 activity, DEVD-Rh110 fluorescence. inhibition, % at 20 µM. actives 0.71% (n = 330,000); active means inhibition of at least 40% at 20 µM
# Target sequence (O14727 whole entry, looked up): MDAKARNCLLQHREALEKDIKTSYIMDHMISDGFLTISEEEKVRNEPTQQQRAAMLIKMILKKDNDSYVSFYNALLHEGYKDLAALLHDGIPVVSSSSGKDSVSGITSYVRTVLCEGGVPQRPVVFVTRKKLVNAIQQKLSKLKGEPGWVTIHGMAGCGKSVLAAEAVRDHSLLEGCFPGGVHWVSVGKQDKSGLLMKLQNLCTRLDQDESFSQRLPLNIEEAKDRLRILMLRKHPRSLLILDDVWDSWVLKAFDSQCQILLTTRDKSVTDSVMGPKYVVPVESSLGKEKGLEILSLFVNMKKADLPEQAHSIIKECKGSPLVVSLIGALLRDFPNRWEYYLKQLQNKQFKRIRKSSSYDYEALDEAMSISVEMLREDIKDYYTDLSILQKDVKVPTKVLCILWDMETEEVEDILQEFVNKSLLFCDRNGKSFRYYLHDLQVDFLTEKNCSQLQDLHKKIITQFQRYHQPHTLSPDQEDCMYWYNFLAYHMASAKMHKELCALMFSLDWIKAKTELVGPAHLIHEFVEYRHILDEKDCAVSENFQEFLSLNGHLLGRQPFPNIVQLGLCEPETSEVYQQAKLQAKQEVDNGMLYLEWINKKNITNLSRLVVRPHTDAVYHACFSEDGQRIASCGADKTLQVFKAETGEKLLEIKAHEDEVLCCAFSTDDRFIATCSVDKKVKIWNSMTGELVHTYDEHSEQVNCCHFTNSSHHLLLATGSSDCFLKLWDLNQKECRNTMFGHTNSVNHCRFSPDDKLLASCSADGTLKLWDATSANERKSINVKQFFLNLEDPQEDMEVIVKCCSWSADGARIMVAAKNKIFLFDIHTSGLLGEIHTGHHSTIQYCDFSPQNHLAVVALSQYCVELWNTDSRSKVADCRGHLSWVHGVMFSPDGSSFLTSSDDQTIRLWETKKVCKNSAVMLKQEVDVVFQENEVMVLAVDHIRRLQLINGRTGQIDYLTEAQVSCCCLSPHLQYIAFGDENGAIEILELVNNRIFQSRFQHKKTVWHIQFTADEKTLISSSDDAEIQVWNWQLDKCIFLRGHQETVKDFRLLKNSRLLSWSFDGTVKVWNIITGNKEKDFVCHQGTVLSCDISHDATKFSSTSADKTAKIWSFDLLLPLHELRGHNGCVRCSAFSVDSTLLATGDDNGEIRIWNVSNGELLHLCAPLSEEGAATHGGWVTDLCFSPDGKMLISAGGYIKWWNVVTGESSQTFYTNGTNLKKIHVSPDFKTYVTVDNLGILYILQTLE
#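 System: reconstituted apoptosome with Apaf-1, cytochrome c, caspase-9, procaspase-3, dATP; Signal: Rh110 fluorescence intensity; Schedule: 30 min compound preincubation, 50 min activation, room temperature; Reagent: cytochrome c trigger plus (Z-DEVD)2-Rh110 caspase-3 substrate.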
# UBC13 polyUb = inhibitors of human UBC13 polyubiquitin chain formation | P61088 | TR-FRET | inhibition, % at 20 µM | actives 0.47% (n = 330,000); in the data active means inhibition above about 45%, passing the limit was not always enough
# UCH37 DUB inh = blocks the human deubiquitinase UCH37; inhibition, % (concentration not given with the values); actives 0.33% (n = 330,000); purified proteasome/UCH37, Ub-AMC cleavage fluorescence; Q9Y5K5;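 active means mean inhibition over replicate wells above about 20%, limit read from the data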
#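 System: Proteasome-associated human UCH37 deubiquitinase; Input: 0.15 nM proteasome in added enzyme buffer; Also added: Ub-AMC substrate from 1 µM stock; Incubation: 30 min compound-proteasome preincubation then 25 min substrate reaction, room temperature; Detection: fluorescence, ex 355 nm, em 460 nm; Read-out: % inhibition of Ub-AMC cleavage fluorescence; Benchmarks: no-proteasome and no-compound wells.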
# Hits are given with their value; 0 = inactive; - = not tested or not shown; [ ] = dose if it differs, or a comment.
SMILES,MEKK3 PB1 HTS,MEKK2mut PB1 HTS,MEKK2wt PB1 HTS,Apaf1 inhib,UBC13 polyUb,UCH37 DUB inh
COC(=O)C1=C(C)NC2=C(C(=O)CC(c3cccs3)C2)C1c1ccsc1 (centres undefined),0,0,0,-,-,-
CCn1c(CC(=O)Nc2ccccc2)nnc1SCC(=O)NC1CCCC1,0,0,0,0,0,0
O=C(Nc1cc([N+](=O)[O-])ccc1Cl)C1CC1,0,0,0,0,0,0
COc1ccc(C=Nn2cnn(Cc3ccccc3Cl)c2=S)cc1,-,-,-,-,-,0
O=C1Nc2cc(C(=O)NCCCN3CCCC3)ccc2S/C1=C/c1ccccc1F,0,0,138,0,0,0
CSCC[C@H](NC(=O)[C@@H]1Cc2ccccc2CN1)C(=O)Nc1ccc2c(c1)OCCO2,0,0,0,0,0,0
COc1ccc2cc(OC)c(C(=O)N3CCOCC3)cc2c1,0,0,-7.0,0,0,0
CC(=O)c1sc(N/N=C2\CC3CCC2(C)C3(C)C)nc1C (centres undefined),0,0,0,0,0,-
O=C(NCc1cccnc1)C1CCN(S(=O)(=O)c2cc([N+](=O)[O-])ccc2Cl)CC1,-,-,-,0,0,0
Cc1ccc(S(=O)(=O)n2nc(OC(=O)c3ccccc3F)cc2N)cc1,0,0,0,0,0,0
CCc1ccc(NC(=O)c2cccc(C(=O)Nc3ccc(CC)cc3)n2)cc1,0.0[inhibitor],0,-9.0[inhibitor],0,0,0
Cc1ccc(C)c(S(=O)(=O)NCc2cccnc2)c1,0,0,0,0,0,0
Cc1c(N=C/C=C2/N(C)c3ccccc3C2(C)C)c(=O)n(-c2ccccc2)n1C,0,0,-5.0,0,0,0
Cc1ccc(C(C)(C)C)c(OCCOCCN2CCCC2)c1,0,0,0,0,0,0
O=C(NCCCN1CCCCCC1)c1ccc2c(c1)NC(=O)C(N1CCOCC1)S2 (centres undefined),0,0,0,0,0,22
CC1=[N+](C)c2c(ccc3cccnc23)C1(C)C,0,0,-9.0,-,-,0
COc1cc(NC(=S)N2CCC(C(N)=O)CC2)c(OC)cc1Cl,0,0,0,0,0,31
CCCc1c(O)nc(SCCN(CC)CC)[nH]c1=O,0,0,0,0,0,0
COc1cc(NS(=O)(=O)c2ccc(Br)s2)cc(OC)c1,0,0,-14,0,0,0
Cn1nc(-c2ccc(Cl)cc2)c2cc(C(=O)NCC3CCCO3)sc21 (centres undefined),0,0,0,0,0,0
COc1cccc(NC(=O)Nc2nnc(-c3ccccc3SCc3ccccc3)s2)c1,0,0,0,0,0,0
CCOC(=O)c1ccc(NC(=O)c2nc[nH]c2C(=O)NCCCNC(=O)c2[nH]cnc2C(=O)Nc2ccc(C(=O)OCC)cc2)cc1,-,-,-,0,0,0
COc1cccc(N2CCN(c3ncnc4c3[nH]c3ccc(F)cc34)CC2C)c1 (centres undefined),0,0,164,0,0,0
Cc1c(C)n(C)c2ccc(C(=O)NCCCN3CCN(c4ccccc4F)CC3)cc12,0,0,158,0,0,0
O=C(C1=C[C@H](c2ccc(Br)cc2)C[C@H](OCc2ccc(CO)cc2)O1)N1CCOCC1,0,0,0,0,0,0
SMILES,MEKK3 PB1 HTS,MEKK2mut PB1 HTS,MEKK2wt PB1 HTS,Apaf1 inhib,UBC13 polyUb,UCH37 DUB inh
Cc1c(C)n(C)c2ccc(C(=O)NCCCN3CCN(c4ccc(F)cc4)CC3)cc12,0,0,134,0,0,0
O=[N+]([O-])c1ccc(O)c(/C=N/Nc2ccccn2)c1,0,0,0,-,-,-
Cc1cc([N+](=O)[O-])ccc1NC(=O)COc1nsnc1N1CCOCC1,0,0,0,0,0,0
O=C(COC(=O)Cc1ccc(Cl)cc1)NCc1ccc2c(c1)OCO2,-,-,-,0,0,0
Cc1ccc(N(CC(=O)N2CCCCCC2)S(C)(=O)=O)cc1Cl,0,0,0,0,0,0
O=[N+]([O-])c1ccc(N/N=C/c2sc(N3CCOCC3)nc2-c2ccccc2)c(S(=O)(=O)Nc2ccccc2Cl)c1,0,63,-,-,-,-
CN(C)CCCN(C(=O)c1ccc(S(=O)(=O)N2CCc3ccccc32)cc1)c1nc2ccc(Cl)cc2s1,0,33,181,0,0,0
CN(C)CCCN(C(=O)c1ccc(S(=O)(=O)N2CCc3ccccc3C2)cc1)c1nc2c(F)cccc2s1,0,45,208,0,0,0
COC(=O)/C=C1\S/C(=N/NC(=O)c2ccc(OC)cc2)NC1=O,0,0,0,0,0,0
NC(CCCCc1ccccc1)c1cccc2ccccc12 (centres undefined),-,-,-,0,54,-
COc1cccc(/C=C2/Sc3ccc(C(=O)NCCCN4CCCC4)cc3NC2=O)c1,0,0,167,0,0,0
N#C/C(C(=O)c1ccccc1)=C1/SC=C(N)N1c1ccccc1,2.0[inhibitor],0,4.0[inhibitor],-,-,-
CN(C)CCN(C(=O)c1ccc(S(=O)(=O)N(C)c2ccccc2)cc1)c1nc2ccc(Cl)cc2s1,0,0,0,0,0,0
O=C(C[n+]1cc(-c2ccc(F)cc2)n2c1CCC2)Nc1nc(-c2ccccc2)cs1,0,0,0,0,0,0
CCOC(=O)C1CCN(C(=O)Cc2ccc(C)cc2)CC1,0,0,0,0,0,0
N#Cc1ccc(C23CC4(C2)[C@H](CN(CC2CCCCC2)[C@@H]4c2ccccc2)C3c2ccc(C(F)(F)F)cc2)cc1 (some centres undefined),0,0,0,42,0,0
CCOc1ccc(CN2CCN(CC(O)Cn3c4ccccc4c4ccccc43)CC2)cc1 (centres undefined),0,0,138,0,0,0
C/C(=N/NC(=O)c1cccc(N2CCCC2=O)c1)c1ccncc1,0,0,-5.0,0,0,-
Cc1cccc(C(=O)OCC(=O)NCC2COc3ccccc3O2)c1 (centres undefined),-,-,-,0,0,0
CCOc1ccccc1-n1c(COc2ccccc2)nnc1SCC(N)=O,0,0,0,0,0,0
COc1ccc(/C=C2\Sc3ccc(C(=O)NCCN4CCCCCC4)cc3N(C)C2=O)cc1,0,54,203,0,0,0
C#CCOCCOCCOCCNc1nc(N2CCN(C(=O)CCCCCCCCCCNC(=O)[C@H](CCC(=O)O)n3cc(CCCCCN)nn3)CC2)nc(N2CCN(C(=O)CCCCCCCCCCNC(=O)[C@@H]([C@H](C)O)n3cc(C)nn3)CC2)n1,-,-,-,51,0,0
C=CCn1c(N)c(C(=O)OC(C)(C)C)c2nc3ccccc3nc21,-,-,-,67,0,-

# Compound activity from PubChem BioAssay.
